Most compounds without a hit are left out; they make up all but 2.9% or so of the library.
TRPC6 inh – inhibitors of mouse TRPC6 channel | B-score at 10 µM | hit rate 1.1% among 310,000 | AID 2553 | HEK293-TRPC6, membrane potential dye, ACh-evoked depolarization; hits give low values | Q61143;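 active = B-score under library mean minus 3 SD, initial fluorescence not abnormally high, positive integrated signal ratio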;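 also: B-score derived from integrated fluorescence ratio over the kinetic read; more negative B-score means stronger inhibition of depolarization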
Target sequence (Q61143 whole entry, looked up): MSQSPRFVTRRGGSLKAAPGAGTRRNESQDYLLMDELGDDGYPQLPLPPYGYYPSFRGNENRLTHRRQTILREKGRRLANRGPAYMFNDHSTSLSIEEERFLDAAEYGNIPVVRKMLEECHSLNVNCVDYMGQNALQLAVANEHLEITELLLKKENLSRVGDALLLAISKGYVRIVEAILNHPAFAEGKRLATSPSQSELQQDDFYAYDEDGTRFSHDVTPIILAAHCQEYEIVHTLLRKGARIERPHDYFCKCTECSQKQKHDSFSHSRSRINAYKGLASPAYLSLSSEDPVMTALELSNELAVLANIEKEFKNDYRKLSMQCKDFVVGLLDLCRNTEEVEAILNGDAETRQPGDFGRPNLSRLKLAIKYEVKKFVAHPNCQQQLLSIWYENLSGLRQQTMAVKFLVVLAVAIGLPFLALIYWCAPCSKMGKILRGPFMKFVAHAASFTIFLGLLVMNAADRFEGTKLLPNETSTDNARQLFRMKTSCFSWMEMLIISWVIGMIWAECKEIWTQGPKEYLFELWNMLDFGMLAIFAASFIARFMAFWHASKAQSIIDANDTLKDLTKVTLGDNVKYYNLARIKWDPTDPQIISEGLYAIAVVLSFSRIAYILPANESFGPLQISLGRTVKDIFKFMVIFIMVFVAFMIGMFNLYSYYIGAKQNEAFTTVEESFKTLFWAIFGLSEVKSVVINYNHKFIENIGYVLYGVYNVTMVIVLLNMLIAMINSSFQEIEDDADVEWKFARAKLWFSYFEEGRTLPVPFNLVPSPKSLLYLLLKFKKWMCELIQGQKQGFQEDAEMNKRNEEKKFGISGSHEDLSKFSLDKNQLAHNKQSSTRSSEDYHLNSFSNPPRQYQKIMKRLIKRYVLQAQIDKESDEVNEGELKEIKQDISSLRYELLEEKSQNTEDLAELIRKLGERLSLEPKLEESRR
TRPC6 activator – activates the mouse TRPC6 cation channel; HEK293-TRPC6 membrane potential dye fluorescence; hits give high values; B-score at 10 µM; hit rate 0.13% among 310,000; AID 2550;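 active = B-score of the integrated fluorescence ratio above library mean plus 3 SD, and starting fluorescence ratio within library mean plus 5 SD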;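 also: higher score means more depolarization so channel activation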
TRPC4 act – TRPC4 (mouse) channel activation; Q9QUQ5; HEK293 TRPC4beta/mu-opioid, Fluo4 calcium fluorescence; hits give high values; B-score at 10 µM; hit rate 0.49% among 310,000; AID 2237;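 active = B-score above 5 SD of library B-scores, and initial fluorescence ratio not above library mean plus 5 SD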;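 also: positive B-score marks a calcium rise read as TRPC4 activation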
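Test system: HEK293 cells stably co-expressing mouse TRPC4beta and mu-opioid receptor | Schedule: Fluo4 dye loading 45 min at room temperature, 110 s recording | Measured by: Kinetic Fluo4 calcium fluorescence, 5 s baseline at 1 Hz | Evaluation: B score of integrated ratio | Controls: Buffer (low) and maximal DAMGO (high)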
TRPC4 potent – allosteric potentiators of mouse TRPC4 channel. HEK293 TRPC4beta/mu-opioid, DAMGO EC20, Fluo-4 Ca2+ flux; hits give high values. B-score at 10 µM. hit rate 0.42% among 310,000;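 active = B-score of calcium response area above 5 SD of library B-scores, with initial fluorescence ratio within 5 SD of library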;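 also: B-score of integrated fluorescence ratio over time as area under calcium response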
Kir21 inh – blocks the mouse Kir2.1 inward-rectifier potassium channel; HEK293-Kir2.1, FluxOR thallium flux fluorescence; hits give low values; hit rate 0.85% among 310,000; P35561; AID 1672; B-score at 10 µM;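 active = fluorescence ratio B-score at or below minus 3 SD of library scores, with starting-brightness B-score within 2 SD, cut at about -4.2 in these data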;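 also: channel flux triggered by added potassium and thallium sulfate stimulus; B-score of peak minus minimum fluorescence over baseline after thallium stimulus; more negative B-score means stronger Kir2.1 block with less thallium influx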
TRPC4 inh – TRPC4 (mouse) channel inhibition; HEK293 TRPC4beta/mu-opioid, DAMGO-evoked Fluo4 calcium flux; hits give low values; B-score at 10 µM; hit rate 0.39% among 300,000;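 active = B-score over 3 SD under the library average, no early fluorescence shift, positive overall ratio signal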
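Assay system: TRPC4beta/mu-opioid receptor HEK293 cell line; compound dosing: single concentration per test compound; detection: Fluo4 Ca2+ flux fluorescence; evaluation: per-well B score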
HEK293 MPD ctr – checks TRPC6 modulator effects in parental HEK293 cells; membrane potential dye fluorescence; shares compounds with TRPC6 inh; AID 488924; membrane potential signal change, % at 10 µM; hit rate 51% among 2,400;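 active = membrane potential signal moves up or down beyond 5 SD from buffer-only wells, on both duplicate plates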
HEK293 MPD ctr 2 – second counter-screen for TRPC6 modulators: effect in parental HEK293 cells | shares compounds with TRPC6 inh | hit rate 14% among 2,400 | inhibition, % at 10 µM | membrane potential dye fluorescence; after compound, maximal acetylcholine stimulation | AID 488926;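 active = membrane potential signal drops by more than 5 SD from the mean control signal, in both duplicate plates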;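 also: plate controls were acetylcholine ECmax control wells for no effect and buffer only wells for full effect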
TRPC4/MOR mod – selectivity of TRPC6 modulators against mouse TRPC4; shares compounds with TRPC6 inh; HEK293 TRPC4/mu-opioid, membrane potential fluorescence; percent change from control (negative = decrease, positive = increase), % at 10 µM; hit rate 69% among 2,400;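 active = membrane potential signal moved up or down beyond 5 SD of buffer control wells, in both duplicate plates, actives on both sides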;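 also: plate controls were assay buffer wells for no effect and DAMGO maximal-effect wells for full effect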
TRPC4 ctr inh 2 – mouse TRPC4 off-target activity of TRPC6 modulators, second screen; inhibition, % at 10 µM; hit rate 55% among 2,400; HEK293 TRPC4/mu-opioid, membrane potential dye fluorescence; stimulated with maximal-effect DAMGO; shares compounds with TRPC6 inh;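 active = drop in membrane potential signal beyond 5 SD of the control wells in both duplicate plates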;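 also: TRPC4 counter screen for TRPC6 hits run under conditions tuned for TRPC6 not TRPC4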
TRPC6 block conf – mouse TRPC6 inhibitor confirmation; AID 488960; hit rate 43% among 3,300; inhibition, % at 10 µM; shares compounds with TRPC6 inh; HEK293-TRPC6, membrane potential dye, ACh-evoked depolarization;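 active = fluorescence ratio falls more than 5 SD below the full-stimulation control mean, in both duplicate runs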;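 also: integrated fluorescence ratio of peak minus minimum over baseline after agonist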
TRPC6 act confirm – mouse TRPC6 activator confirmation | shares compounds with TRPC6 inh | HEK293-TRPC6 membrane potential dye fluorescence, FDSS | activation, % at 10 µM | hit rate 11% among 2,800 | AID 488961;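 active = ratio signal rise beyond 5 SD above unstimulated control wells' mean, seen in both duplicate runs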;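 also: plate controls were buffer EC0 wells for no effect and acetylcholine ECmax response for full effect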
An asterisk follows results filed as active.

Screening Cc1ccc(CN2CC(C(=O)N(C)CC(=O)Nc3cccc(F)c3)CC2=O)cc1 (stereo unspecified) returned TRPC6 inh inactive, TRPC6 activator inactive, TRPC4 act inactive, TRPC4 potent inactive, Kir21 inh -0.04 and TRPC4 inh inactive.
Cc1cccc(/C=N/NC(=O)c2cccc(NC(=O)c3ccccc3)c2)n1 was read as TRPC6 inh inactive, TRPC6 activator inactive, TRPC4 act inactive, TRPC4 potent inactive, Kir21 inh 1.99 and TRPC4 inh inactive.
For ClCC1=Nc2cccc3cccc(c23)N1 the results were TRPC6 inh inactive, TRPC6 activator inactive, TRPC4 act inactive, TRPC4 potent inactive, Kir21 inh -0.63 and TRPC4 inh inactive.
`C=CCn1c(SCC(=O)Nc2ccc(OC)cc2)nc2c([nH]c3ccccc32)c1=O` gave TRPC6 inh inactive, TRPC6 activator inactive, TRPC4 act inactive, TRPC4 potent inactive, Kir21 inh 0.79 and TRPC4 inh inactive.
Screening CCOC(=O)C1=C(CNCc2ccccc2Cl)NC(=O)NC1c1cccc([N+](=O)[O-])c1 (stereo unspecified) returned TRPC6 inh inactive, TRPC6 activator inactive, TRPC4 act inactive, TRPC4 potent inactive, Kir21 inh -0.11 and TRPC4 inh inactive.
For Cc1[nH]c2ccccc2c1SCCN the results were TRPC6 inh inactive, TRPC6 activator inactive, TRPC4 act inactive, TRPC4 potent inactive, Kir21 inh 0.93 and TRPC4 inh inactive.
Screening COc1cccc(Nc2ccc(C(=O)O)cc2[N+](=O)[O-])c1 returned TRPC6 inh inactive, TRPC6 activator inactive, TRPC4 act inactive, TRPC4 potent inactive, Kir21 inh -2.54 and TRPC4 inh inactive.
Screening COc1cccc(C(=O)N2C(C(=O)O)CSC2c2ccccc2Cl)c1 (stereo unspecified) returned TRPC6 inh inactive, TRPC6 activator inactive, TRPC4 act inactive, TRPC4 potent inactive, Kir21 inh 0.67 and TRPC4 inh inactive.
Screening c1ccc(COc2ccccc2CNC2CCCC2)cc1 returned TRPC6 inh -7.74*, TRPC6 activator inactive, TRPC4 act inactive, TRPC4 potent inactive, Kir21 inh -2.91, TRPC4 inh inactive, HEK293 MPD ctr 531.0%*, HEK293 MPD ctr 2 130.5%*, TRPC4/MOR mod 111.5%*, TRPC4 ctr inh 2 90.5%* and TRPC6 block conf 107.5%*.
`O=C(NN1C(=O)c2cc(Br)ccc2NC1c1cc(Br)cc(Br)c1O)c1ccncc1` (stereo unspecified) gave TRPC6 inh inactive, TRPC6 activator inactive, TRPC4 act inactive, TRPC4 potent inactive, Kir21 inh -0.26 and TRPC4 inh inactive.
CC(C)[C@H](NC(=O)c1cccc(CN(Cc2ccccc2)C(=O)/C=C/c2ccccc2)c1)C(=O)O was read as TRPC6 inh inactive, TRPC6 activator inactive, TRPC4 act inactive, TRPC4 potent inactive, Kir21 inh 0.32 and TRPC4 inh inactive.

Source: PubChem (Johns Hopkins Ion Channel Center)
